Experimental data as given in ChEMBL document CHEMBL1157912, “Impact of nature and length of linker incorporated in agonists on toll-like receptor 9-mediated immune responses” (J Med Chem, 2010).
Active and inactive are the calls of the source.

Tests used:
[1] = target: T1, Toll-like receptor 9 (Mus musculus) (UniProt Q9EQU3); test: Induction of TLR9-mediated IL12 production in C57BL/6 mouse spleen cells after 24 hrs by ELISA; type: cell-based
T1 sequence (whole entry): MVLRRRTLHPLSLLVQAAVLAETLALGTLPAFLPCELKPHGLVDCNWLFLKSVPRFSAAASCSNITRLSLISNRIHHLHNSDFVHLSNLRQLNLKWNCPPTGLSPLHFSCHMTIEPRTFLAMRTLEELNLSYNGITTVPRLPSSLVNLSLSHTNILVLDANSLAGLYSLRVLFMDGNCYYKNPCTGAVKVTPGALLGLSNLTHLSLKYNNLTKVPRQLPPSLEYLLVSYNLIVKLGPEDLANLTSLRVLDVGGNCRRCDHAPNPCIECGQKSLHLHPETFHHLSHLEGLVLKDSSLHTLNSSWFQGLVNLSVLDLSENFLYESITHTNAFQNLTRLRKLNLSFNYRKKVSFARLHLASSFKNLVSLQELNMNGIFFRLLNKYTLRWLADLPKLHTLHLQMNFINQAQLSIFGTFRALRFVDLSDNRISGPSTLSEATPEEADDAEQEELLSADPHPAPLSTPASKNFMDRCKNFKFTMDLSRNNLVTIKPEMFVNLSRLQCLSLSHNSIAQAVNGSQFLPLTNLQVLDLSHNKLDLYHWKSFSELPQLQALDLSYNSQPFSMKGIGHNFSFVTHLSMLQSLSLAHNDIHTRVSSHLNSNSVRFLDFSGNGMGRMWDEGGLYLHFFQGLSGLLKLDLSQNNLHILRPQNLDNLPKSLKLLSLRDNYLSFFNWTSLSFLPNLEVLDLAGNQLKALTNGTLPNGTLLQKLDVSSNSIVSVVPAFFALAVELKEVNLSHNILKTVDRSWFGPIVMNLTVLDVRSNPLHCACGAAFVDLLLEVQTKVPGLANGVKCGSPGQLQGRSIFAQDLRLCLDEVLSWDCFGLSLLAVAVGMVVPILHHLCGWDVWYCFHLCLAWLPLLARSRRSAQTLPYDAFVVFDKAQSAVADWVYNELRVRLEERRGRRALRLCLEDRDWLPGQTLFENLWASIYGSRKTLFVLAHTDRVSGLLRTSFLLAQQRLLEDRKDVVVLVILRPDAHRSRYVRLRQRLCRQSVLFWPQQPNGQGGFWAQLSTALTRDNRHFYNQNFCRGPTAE
Method in brief: (§1)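 C57BL/6 mouse spleen cells were cultured with agonists at 0.1, 0.3, 1, 3 and 10 μg/mL for 24 h. Secreted IL-12 and IL-6 in the supernatants were measured by ELISA. Values are averages of triplicate wells from one representative of at least two independent experiments.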

[2] = target: T2, Toll-like receptor 9 (Homo sapiens) (UniProt Q9NR96); test: Induction of TLR9-mediated human B cell proliferation assessed as [3H]thymidine uptake after 56 hrs by scintillation counting
T2 sequence (whole entry): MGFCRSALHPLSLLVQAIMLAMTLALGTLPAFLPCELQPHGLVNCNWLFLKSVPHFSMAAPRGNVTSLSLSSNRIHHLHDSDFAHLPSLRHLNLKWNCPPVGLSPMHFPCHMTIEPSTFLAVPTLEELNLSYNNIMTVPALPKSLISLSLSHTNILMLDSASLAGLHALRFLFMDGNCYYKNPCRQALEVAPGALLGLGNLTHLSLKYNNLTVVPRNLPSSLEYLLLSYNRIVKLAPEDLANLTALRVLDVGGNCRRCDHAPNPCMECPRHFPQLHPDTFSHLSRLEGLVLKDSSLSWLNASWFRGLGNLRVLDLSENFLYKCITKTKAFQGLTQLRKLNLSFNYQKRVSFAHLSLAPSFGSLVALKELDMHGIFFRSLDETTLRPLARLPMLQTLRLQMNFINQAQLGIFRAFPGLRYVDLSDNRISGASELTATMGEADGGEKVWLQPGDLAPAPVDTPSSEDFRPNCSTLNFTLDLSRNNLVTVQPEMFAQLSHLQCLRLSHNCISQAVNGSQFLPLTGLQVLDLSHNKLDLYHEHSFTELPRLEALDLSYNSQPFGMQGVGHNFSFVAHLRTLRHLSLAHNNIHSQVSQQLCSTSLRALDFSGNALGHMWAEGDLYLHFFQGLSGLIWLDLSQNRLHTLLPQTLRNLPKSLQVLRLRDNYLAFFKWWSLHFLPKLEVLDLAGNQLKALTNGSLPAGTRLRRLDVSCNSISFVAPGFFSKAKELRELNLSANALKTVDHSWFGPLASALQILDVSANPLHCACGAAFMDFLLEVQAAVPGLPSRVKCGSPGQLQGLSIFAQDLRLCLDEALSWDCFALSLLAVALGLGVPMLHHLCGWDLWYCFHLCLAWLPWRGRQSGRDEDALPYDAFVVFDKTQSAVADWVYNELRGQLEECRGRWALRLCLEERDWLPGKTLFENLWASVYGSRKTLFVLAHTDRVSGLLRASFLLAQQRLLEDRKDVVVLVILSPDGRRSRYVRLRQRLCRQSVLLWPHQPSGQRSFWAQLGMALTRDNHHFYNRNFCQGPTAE
Method in brief: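 B cells were purified from human PBMCs (healthy volunteers), about 1 × 10⁵ cells, and stimulated with various agonist concentrations for 56 h. Cells were then pulsed with 0.75 μCi [³H]-thymidine and harvested 16 h later. Incorporation was counted by scintillation and reported as cpm.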

[3] = target: T1, Toll-like receptor 9 (Mus musculus); test: Induction of TLR9-mediated IL6 production in C57BL/6 mouse spleen cells after 24 hrs by ELISA; type: cell-based; method in brief: as §1
Mus musculus = test: Immunostimulatory activity in C57BL/6 mouse assessed as increase in serum IL12 level at 1 mg/kg, sc after 2 hrs by ELISA; type: functional, organism-based; set-up: dose 1 mg/kg
Method in brief: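 Female C57BL/6 mice (n=3) received a single subcutaneous agonist dose of 1 mg/kg. Blood was taken by retro-orbital bleeding 2 h later, and serum IL-12 was measured by sandwich ELISA. Values are the mean of three mice ± SD.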

[4] = target: T1, Toll-like receptor 9 (Mus musculus); test: Activation of mouse TLR9 expressed in HEK293 cells assessed as induction of NF-kappaB activity after 18 hrs by SEAP assay; type: cell-based
Method in brief: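 HEK293 cells stably expressing mouse TLR9 were grown in DMEM with 10% heat-inactivated FBS. At 80% confluence they were transiently transfected with a SEAP reporter plasmid (100 ng/well, lipofectamine) for 6 h. Medium was then replaced and agonists were added for 18 h. Supernatant SEAP was read with QuantiBlue substrate at 620-645 nm. Results are expressed as fold NF-κB activity over PBS control.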

Measured: Activity

Cc1cn([C@H]2C[C@H](OCCn3c(=O)n(CCO)c(=O)n(CCOP(=O)(S)O[C@H]4C[C@H](n5cc(C)c(=O)[nH]c5=O)O[C@@H]4COP(=O)(S)O[C@H]4[C@@H](O)[C@H](n5ccc(N)nc5=O)O[C@@H]4COP(=O)(S)O[C@H]4C[C@H](n5cc(C)c(=O)[nH]c5=O)O[C@@H]4COP(=O)(S)O[C@H]4C[C@H](n5cc(C)c(=O)[nH]c5=O)O[C@@H]4COP(=O)(S)O[C@H]4C[C@H](n5ccc6c(=O)[nH]c(N)nc65)O[C@@H]4COP(=O)(S)O[C@H]4[C@@H](O)[C@H](n5ccc(N)nc5=O)O[C@@H]4COP(=O)(S)O[C@H]4C[C@H](n5cc(C)c(=O)[nH]c5=O)O[C@@H]4COP(=O)(S)O[C@H]4[C@@H](O)[C@H](n5cnc6c(=O)[nH]c(N)nc65)O[C@@H]4COP(=O)(S)O[C@H]4C[C@H](n5cc(C)c(=O)[nH]c5=O)O[C@@H]4COP(=O)(S)O[C@H]4[C@@H](O)[C@H](n5ccc(N)nc5=O)O[C@@H]4COP(=O)(S)O[C@H]4C[C@H](n5cc(C)c(=O)[nH]c5=O)O[C@@H]4CO)c3=O)[C@@H](COP(=O)(S)O[C@H]3[C@@H](O)[C@H](n4ccc(N)nc4=O)O[C@@H]3COP(=O)(S)O[C@H]3C[C@H](n4cc(C)c(=O)[nH]c4=O)O[C@@H]3COP(=O)(S)O[C@H]3C[C@H](n4cc(C)c(=O)[nH]c4=O)O[C@@H]3COP(=O)(S)O[C@H]3C[C@H](n4ccc5c(=O)[nH]c(N)nc54)O[C@@H]3COP(=O)(S)O[C@H]3[C@@H](O)[C@H](n4ccc(N)nc4=O)O[C@@H]3COP(=O)(S)O[C@H]3C[C@H](n4cc(C)c(=O)[nH]c4=O)O[C@@H]3COP(=O)(S)O[C@H]3[C@@H](O)[C@H](n4cnc5c(=O)[nH]c(N)nc54)O[C@@H]3COP(=O)(S)O[C@H]3C[C@H](n4cc(C)c(=O)[nH]c4=O)O[C@@H]3COP(=O)(S)O[C@H]3[C@@H](O)[C@H](n4ccc(N)nc4=O)O[C@@H]3COP(=O)(S)O[C@H]3C[C@H](n4cc(C)c(=O)[nH]c4=O)O[C@@H]3CO)O2)c(=O)[nH]c1=O (stereo not given in full)
active: [1] Dose-dependent effect | [2] Dose-dependent effect | [3] Dose-dependent effect | Mus musculus | [4] Dose-dependent effect
